Test system: patients with advanced, refractory solid tumours
Assay: Phase I dose escalation: toxicity
Format: in vivo, human
In short: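 Oral dosing was once daily in 28-day cycles, escalating by an accelerated design from 0.2 mg/day. Toxicity was graded by NCI CTC v3.0. During cycle 1, patients had weekly examination, blood pressure, full blood count, biochemistry and urinalysis, plus ECGs on days 1 and 8. DLT covered drug-related toxicity in cycle 1: grade ⩾3 toxicity, repeated grade 2 toxicity needing dose reduction, or <75% of planned dose given. The MTD was the highest dose with ≤1/6 patients having a DLT, and 12 more patients were treated at the MTD.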

[1] = treatment-related, 25 mg (n=24)
[2] = treatment-related, 0.2–6.4 mg (n=21)

Structure (SMILES): COc1cc2nccc(Oc3ccc(NC(=O)NC4CC4)c(Cl)c3)c2cc1C(N)=O [E7080]
- Dose modifications required, % of patients (all doses): 49%
- Dose modifications required, n patients (all doses): 40
- Dose reduction because of stomatitis, % of patients (all doses): 2%
- Haematological toxicities, % of patients (all grades, all doses): 7%
- Dose modifications required, % of patients (at the MTD of 25 mg): 54%
- Dose modifications required, n patients (at the MTD of 25 mg): 13
- Tolerability (doses up to 25 mg per day, oral, daily continuous dosing): well tolerated
- Maximum tolerated dose (MTD) (oral, once-daily continuous schedule, 28-day cycles): 25 mg
- Abdominal pain (all grades), n patients [1]: 7
- Anorexia (all grades), % of patients [1]: 21%
- Anorexia (all grades), n patients [1]: 5
- Constipation (all grades), n patients [1]: 8
- Diarrhoea (all grades), n patients [1]: 12
- Dry skin (all grades), % of patients [1]: 46%
- Dry skin (all grades), n patients [1]: 11
- Dysphonia (all grades), % of patients [1]: 46%
- Dysphonia (all grades), n patients [1]: 11
- Fatigue (all grades), % of patients [1]: 21%
- Fatigue (all grades), n patients [1]: 5
- Headache (all grades), n patients [1]: 7
- Hypertension (all grades), n patients [1]: 15
- Hypertension Grade 1, % of patients [1]: 4%
- Hypertension Grade 1, n patients [1]: 1
- Hypertension Grade 2, % of patients [1]: 46%
- Hypertension Grade 2, n patients [1]: 11
- Hypertension Grade 3, % of patients [1]: 13%
- Lethargy (all grades), % of patients [1]: 38%
- Lethargy (all grades), n patients [1]: 9
- Nausea (all grades), n patients [1]: 14
- Proteinuria (all grades), n patients [1]: 7
- Proteinuria Grade 1, % of patients [1]: 0%
- Proteinuria Grade 1, n patients [1]: 0
- Proteinuria Grade 2, % of patients [1]: 21%
- Proteinuria Grade 2, n patients [1]: 5
- Proteinuria Grade 3, % of patients [1]: 8%
- Stomatitis (all grades), n patients [1]: 15
- Vomiting (all grades), n patients [1]: 8
- Abdominal pain (all grades), % of patients (treatment-related, 32 mg (n=7)): 0%
- Abdominal pain (all grades), n patients (treatment-related, 32 mg (n=7)): 0
- Anorexia (all grades), n patients (treatment-related, 32 mg (n=7)): 2
- Constipation (all grades), % of patients (treatment-related, 32 mg (n=7)): 14%
- Constipation (all grades), n patients (treatment-related, 32 mg (n=7)): 1
- Diarrhoea (all grades), n patients (treatment-related, 32 mg (n=7)): 4
- Dry skin (all grades), % of patients (treatment-related, 32 mg (n=7)): 14%
- Dry skin (all grades), n patients (treatment-related, 32 mg (n=7)): 1
- Dysphonia (all grades), n patients (treatment-related, 32 mg (n=7)): 3
- Fatigue (all grades), % of patients (treatment-related, 32 mg (n=7)): 14%
- Fatigue (all grades), n patients (treatment-related, 32 mg (n=7)): 1
- Headache (all grades), n patients (treatment-related, 32 mg (n=7)): 2
- Hypertension (all grades), n patients (treatment-related, 32 mg (n=7)): 4
- Hypertension Grade 1, n patients (treatment-related, 32 mg (n=7)): 2
- Hypertension Grade 2, % of patients (treatment-related, 32 mg (n=7)): 0%
- Hypertension Grade 2, n patients (treatment-related, 32 mg (n=7)): 0
- Hypertension Grade 3, n patients (treatment-related, 32 mg (n=7)): 2
- Lethargy (all grades), n patients (treatment-related, 32 mg (n=7)): 2
- Nausea (all grades), n patients (treatment-related, 32 mg (n=7)): 3
- Proteinuria (all grades), n patients (treatment-related, 32 mg (n=7)): 3
- Proteinuria Grade 1, % of patients (treatment-related, 32 mg (n=7)): 0%
- Proteinuria Grade 1, n patients (treatment-related, 32 mg (n=7)): 0
- Proteinuria Grade 2, % of patients (treatment-related, 32 mg (n=7)): 14%
- Proteinuria Grade 2, n patients (treatment-related, 32 mg (n=7)): 1
- Proteinuria Grade 3, n patients (treatment-related, 32 mg (n=7)): 2
- Stomatitis (all grades), n patients (treatment-related, 32 mg (n=7)): 4
- Vomiting (all grades), % of patients (treatment-related, 32 mg (n=7)): 14%
- Vomiting (all grades), n patients (treatment-related, 32 mg (n=7)): 1
- Abdominal pain (all grades), % of patients [2]: 0%
- Abdominal pain (all grades), n patients [2]: 0
- Anorexia (all grades), % of patients [2]: 10%
- Anorexia (all grades), n patients [2]: 2
- Constipation (all grades), % of patients [2]: 10%
- Constipation (all grades), n patients [2]: 2
- Diarrhoea (all grades), n patients [2]: 4
- Dry skin (all grades), % of patients [2]: 5%
- Dry skin (all grades), n patients [2]: 1
- Dysphonia (all grades), % of patients [2]: 0%
- Dysphonia (all grades), n patients [2]: 0
- Fatigue (all grades), % of patients [2]: 10%
- Fatigue (all grades), n patients [2]: 2
- Headache (all grades), % of patients [2]: 0%
- Headache (all grades), n patients [2]: 0
- Hypertension (all grades), % of patients [2]: 10%
- Hypertension (all grades), n patients [2]: 2
- Hypertension Grade 1, % of patients [2]: 5%
- Hypertension Grade 1, n patients [2]: 1
- Hypertension Grade 2, % of patients [2]: 0%

— PMC3349182 (British Journal of Cancer, 2012)
